Experimental data reported in ChEMBL document CHEMBL3098028, “Synthesis and in vitro and in vivo pharmacological evaluation of new 4-aminoquinoline-based compounds” (ACS Med Chem Lett, 2013).
≈ marks a conversion by molar mass, not a printed value.

Assays:
Mus musculus [1] = experiment: AUC (0 to infinity) in C57BL/6 mouse at 20 mg/kg, po; format: ADME, organism-based, Plasma; set-up: time infinity, dose 20 mg/kg, route oral; conditions: in vivo
Procedure, shortened: (§1)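 Healthy male C57/BL6 mice received a single intravenous dose (2.5 or 5.0 mg/kg) or oral dose (20 or 40 mg/kg). Plasma concentrations were followed over time to give AUC0-∞ in min·μmol/L, alongside t1/2, CL, Vd, Vss, Cmax, Tmax and oral bioavailability. Values are means of five animals.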

Mus musculus [2] = experiment: AUC (0 to infinity) in C57BL/6 mouse at 40 mg/kg, po; format: ADME, organism-based, Plasma; set-up: time infinity, dose 40 mg/kg, route oral; conditions: in vivo; procedure, shortened: as §1
Mus musculus [3] = experiment: AUC (0 to infinity) in C57BL/6 mouse at 5 mg/kg, iv; format: ADME, organism-based, Plasma; set-up: dose 5 mg/kg, route intravenous, time infinity; conditions: in vivo; procedure, shortened: as §1
Mus musculus [4] = experiment: AUC (0 to infinity) in C57BL/6 mouse at 2.5 mg/kg, iv; format: ADME, organism-based, Plasma; set-up: time infinity, dose 2.5 mg/kg, route intravenous; conditions: in vivo; procedure, shortened: as §1
Liver microsome [5] = experiment: Drug metabolism in rat liver microsomes assessed as 4-(2-((1-tert-butyl-1H-tetrazol-5-yl)(4-chlorophenyl)methylamino)ethylamino)-7-chloroquinoline 1-oxide level at 5 uM after 1 hr by LC-MS/MS analysis; format: ADME
Liver microsome [6] = experiment: Drug metabolism in human liver microsomes assessed as 2-(5-((4-chlorophenyl)(2-(7-chloroquinolin-4-ylamino)ethylamino)methyl)-1H-tetrazol-1-yl)-2-methylpropan-1-ol level at 5 uM after 1 hr by LC-MS/MS analysis; format: ADME
Liver microsome [7] = experiment: Drug metabolism in human liver microsomes assessed as 4-(2-((1-tert-butyl-1H-tetrazol-5-yl)(4-chlorophenyl)methylamino)ethylamino)-7-chloroquinoline 1-oxide level at 5 uM after 1 hr by LC-MS/MS analysis; format: ADME
[8] = Drug metabolism in hepatocytes (unknown origin) assessed as 2-(5-((4-chlorophenyl)(2-(7-chloroquinolin-4-ylamino)ethylamino)methyl)-1H-tetrazol-1-yl)-2-methylpropan-1-ol level at 5 uM after 6 hrs by LC-MS/MS analysis; format: ADME, cell-based, Hepatocyte
[9] = Drug metabolism in hepatocytes (unknown origin) assessed as 4-(2-((1-tert-butyl-1H-tetrazol-5-yl)(4-chlorophenyl)methylamino)ethylamino)-7-chloroquinoline 1-oxide level at 5 uM after 6 hrs by LC-MS/MS analysis; format: ADME, cell-based, Hepatocyte
CHO = experiment: Cytotoxicity against CHO cells; format: cell-based; conditions: Cricetulus griseus
Cytochrome P450 2E1 = Cytochrome P450 2E1 (Homo sapiens, UniProt P05181); experiment: Inhibition of CYP2E1 in human liver microsomes assessed as chlorzoxazone 6-hydroxylation after 20 mins by LC-MS/MS analysis; format: ADME
Cytochrome P450 2A6 = target: T1, Cytochrome P450 2A6 (Homo sapiens, UniProt P11509); experiment: Inhibition of CYP2A6 in human liver microsomes assessed as coumarin 7-hydroxylation after 20 mins by LC-MS/MS analysis; format: ADME
T1 sequence (P11509 whole entry): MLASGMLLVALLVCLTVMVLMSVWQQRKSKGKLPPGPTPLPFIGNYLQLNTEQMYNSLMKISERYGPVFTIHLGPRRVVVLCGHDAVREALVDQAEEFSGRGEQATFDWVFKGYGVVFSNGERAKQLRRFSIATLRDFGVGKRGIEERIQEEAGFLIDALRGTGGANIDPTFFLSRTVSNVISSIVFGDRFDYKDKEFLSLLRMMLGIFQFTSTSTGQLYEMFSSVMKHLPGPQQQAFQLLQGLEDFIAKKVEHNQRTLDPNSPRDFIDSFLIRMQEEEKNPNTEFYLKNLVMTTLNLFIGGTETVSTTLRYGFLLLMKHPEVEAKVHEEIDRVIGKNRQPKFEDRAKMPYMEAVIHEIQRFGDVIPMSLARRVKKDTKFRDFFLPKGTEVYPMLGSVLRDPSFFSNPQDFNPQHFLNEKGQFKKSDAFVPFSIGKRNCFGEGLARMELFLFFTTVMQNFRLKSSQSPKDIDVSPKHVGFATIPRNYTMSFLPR

Cytochrome P450 3A4 = Cytochrome P450 3A4 (Homo sapiens, UniProt P08684); experiment: Inhibition of CYP3A4 in human liver microsomes assessed as midazolam 1'-hydroxylation and testosterone 6beta-hydroxylation after 20 mins by LC-MS/MS analysis; format: ADME
Cytochrome P450 2D6 = Cytochrome P450 2D6 (Homo sapiens, UniProt P10635); experiment: Inhibition of CYP2D6 in human liver microsomes assessed as bufuralol 1'-hydroxylation after 20 mins by LC-MS/MS analysis; format: ADME
Cytochrome P450 2C9 = Cytochrome P450 2C9 (Homo sapiens, UniProt P11712); experiment: Inhibition of CYP2C9 in human liver microsomes assessed as diclofenac 4'-hydroxylation after 20 mins by LC-MS/MS analysis; format: ADME
Cytochrome P450 2C8 = target: T2, Cytochrome P450 2C8 (Homo sapiens, UniProt P10632); experiment: Inhibition of CYP2C8 in human liver microsomes assessed as paclitaxel 6alpha-hydroxylation after 20 mins by LC-MS/MS analysis; format: ADME
T2 sequence (P10632 whole entry): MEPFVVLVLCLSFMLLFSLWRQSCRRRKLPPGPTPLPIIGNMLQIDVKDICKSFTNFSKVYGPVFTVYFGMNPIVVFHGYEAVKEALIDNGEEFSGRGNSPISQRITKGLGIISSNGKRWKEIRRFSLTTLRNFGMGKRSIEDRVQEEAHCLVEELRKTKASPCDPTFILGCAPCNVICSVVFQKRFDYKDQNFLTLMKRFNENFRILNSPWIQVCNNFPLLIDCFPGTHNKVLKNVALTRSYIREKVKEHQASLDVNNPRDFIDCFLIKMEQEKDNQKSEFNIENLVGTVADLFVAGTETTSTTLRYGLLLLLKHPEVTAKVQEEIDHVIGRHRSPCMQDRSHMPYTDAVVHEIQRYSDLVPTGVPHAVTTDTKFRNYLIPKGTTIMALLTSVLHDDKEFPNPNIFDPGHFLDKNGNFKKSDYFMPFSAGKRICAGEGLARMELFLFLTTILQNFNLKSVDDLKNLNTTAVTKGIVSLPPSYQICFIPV

[10] = Kinetic solubility of the compound in phosphate buffered saline at pH 7.4 after 2 hrs by HPLC analysis; format: physicochemical; conditions: read-out: Kinetic_solubility
Plasmodium falciparum [11] = experiment: Antiplasmodial activity against chloroquine-resistant Plasmodium falciparum W2 after 24 hrs by [3H]hypoxanthine incorporation assay; format: functional, organism-based
Procedure, shortened: (§2)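 Antiplasmodial testing was done at the Swiss Tropical and Public Health Institute. Chloroquine, the reference drug, was tested as its diphosphate salt.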

Plasmodium falciparum [12] = experiment: Antiplasmodial activity against chloroquine-resistant Plasmodium falciparum K1 after 24 hrs by [3H]hypoxanthine incorporation assay; format: functional, organism-based; procedure, shortened: as §2

Chain of Cytochrome P450 2C9 (P11712 whole entry): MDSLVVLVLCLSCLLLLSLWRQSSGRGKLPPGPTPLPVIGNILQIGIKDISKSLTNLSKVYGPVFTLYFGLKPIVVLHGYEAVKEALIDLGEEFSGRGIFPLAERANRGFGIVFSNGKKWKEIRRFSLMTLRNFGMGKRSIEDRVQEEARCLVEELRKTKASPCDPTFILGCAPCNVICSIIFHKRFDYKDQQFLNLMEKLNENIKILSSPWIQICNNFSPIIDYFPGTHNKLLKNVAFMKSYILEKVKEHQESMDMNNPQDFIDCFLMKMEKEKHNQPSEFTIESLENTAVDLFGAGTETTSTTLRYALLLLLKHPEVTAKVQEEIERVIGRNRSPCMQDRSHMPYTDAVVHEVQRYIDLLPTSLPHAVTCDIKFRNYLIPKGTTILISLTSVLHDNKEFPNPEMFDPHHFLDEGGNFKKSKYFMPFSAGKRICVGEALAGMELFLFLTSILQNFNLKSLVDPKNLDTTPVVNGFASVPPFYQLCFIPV
Chain of Cytochrome P450 2D6 (P10635 whole entry): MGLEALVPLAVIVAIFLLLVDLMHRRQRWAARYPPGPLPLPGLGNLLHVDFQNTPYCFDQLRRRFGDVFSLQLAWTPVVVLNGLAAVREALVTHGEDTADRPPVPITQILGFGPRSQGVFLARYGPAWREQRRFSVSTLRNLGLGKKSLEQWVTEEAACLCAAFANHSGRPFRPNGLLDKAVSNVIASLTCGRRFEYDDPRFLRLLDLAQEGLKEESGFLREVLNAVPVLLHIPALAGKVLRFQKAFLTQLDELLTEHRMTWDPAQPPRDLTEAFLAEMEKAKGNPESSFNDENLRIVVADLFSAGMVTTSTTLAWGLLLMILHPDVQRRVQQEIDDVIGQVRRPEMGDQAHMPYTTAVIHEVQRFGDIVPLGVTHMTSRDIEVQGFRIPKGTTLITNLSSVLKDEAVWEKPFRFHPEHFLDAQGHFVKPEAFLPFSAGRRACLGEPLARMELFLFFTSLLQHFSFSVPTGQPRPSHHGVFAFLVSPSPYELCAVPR
Chain of Cytochrome P450 2E1 (P05181 whole entry): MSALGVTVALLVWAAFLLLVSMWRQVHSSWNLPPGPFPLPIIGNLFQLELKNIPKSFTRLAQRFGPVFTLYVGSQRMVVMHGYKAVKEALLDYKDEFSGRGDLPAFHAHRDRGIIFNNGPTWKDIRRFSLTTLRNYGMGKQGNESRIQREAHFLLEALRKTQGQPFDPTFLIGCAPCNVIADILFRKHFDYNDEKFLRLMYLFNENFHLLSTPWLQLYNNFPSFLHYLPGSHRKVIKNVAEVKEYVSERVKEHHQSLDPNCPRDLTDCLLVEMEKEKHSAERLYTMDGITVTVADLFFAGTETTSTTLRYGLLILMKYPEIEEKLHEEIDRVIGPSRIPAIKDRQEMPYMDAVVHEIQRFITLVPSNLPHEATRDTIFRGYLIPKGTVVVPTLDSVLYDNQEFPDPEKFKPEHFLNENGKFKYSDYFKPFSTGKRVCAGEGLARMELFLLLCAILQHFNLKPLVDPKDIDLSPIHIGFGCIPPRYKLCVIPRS
Chain of Cytochrome P450 3A4 (P08684 whole entry): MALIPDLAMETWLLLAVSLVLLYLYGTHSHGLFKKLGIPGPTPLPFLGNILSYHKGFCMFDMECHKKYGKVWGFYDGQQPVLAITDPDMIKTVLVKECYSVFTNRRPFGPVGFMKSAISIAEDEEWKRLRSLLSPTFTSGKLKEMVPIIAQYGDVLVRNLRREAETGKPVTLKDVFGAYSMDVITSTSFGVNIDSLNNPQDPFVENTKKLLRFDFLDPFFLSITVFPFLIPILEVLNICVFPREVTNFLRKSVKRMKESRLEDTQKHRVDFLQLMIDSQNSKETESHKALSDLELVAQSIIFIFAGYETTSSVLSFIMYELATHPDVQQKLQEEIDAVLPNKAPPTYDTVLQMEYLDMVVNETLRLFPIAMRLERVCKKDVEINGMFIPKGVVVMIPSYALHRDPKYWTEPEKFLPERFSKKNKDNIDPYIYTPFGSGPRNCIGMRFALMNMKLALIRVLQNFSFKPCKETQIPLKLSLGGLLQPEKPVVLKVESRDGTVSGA

CC(C)(C)n1nnnc1C(NCCNc1ccnc2cc(Cl)ccc12)c1ccc(Cl)cc1 (centres undefined)
AUC (Mus musculus [1]): 222 µmol·min/L | AUC (Mus musculus [2]): 541 µmol·min/L | AUC (Mus musculus [3]): 221 µmol·min/L | AUC (Mus musculus [4]): 107 µmol·min/L | Drug metabolism (Liver microsome [5]): Active | Drug metabolism (Liver microsome [6]): Active | Drug metabolism (Liver microsome [7]): Active | Drug metabolism [8]: Active | Drug metabolism [9]: Active | IC50 (CHO): 97.8 µM | IC50 (Cytochrome P450 2E1): > 20 µM | IC50 (Cytochrome P450 2A6): > 20 µM | IC50 (Cytochrome P450 3A4): 0.08 µM | IC50 (Cytochrome P450 2D6): 4 µM | IC50 (Cytochrome P450 2C9): 8.91 µM | IC50 (Cytochrome P450 2C8): 12.7 µM | solubility kinetic at 2 h [10]: 6.88 µM (≈ 3.24 µg/mL) | IC50 (Plasmodium falciparum [11]): 0.0255 µM | IC50 (Plasmodium falciparum [12]): 0.001 µM
